# Source: ChEMBL document CHEMBL2321860, “2-Arylpyrazolo[4,3-d]pyrimidin-7-amino derivatives as new potent and selective human A3 adenosine receptor antagonists. Molecular modeling studies and pharmacological evaluation” (J Med Chem, 2013)
# Activity calls are given as the source filed them. The rule behind the calls is not given here.
# Target: T1, Adenosine receptor A3 (Rattus norvegicus) (UniProt P28647)
# T1 sequence (whole entry): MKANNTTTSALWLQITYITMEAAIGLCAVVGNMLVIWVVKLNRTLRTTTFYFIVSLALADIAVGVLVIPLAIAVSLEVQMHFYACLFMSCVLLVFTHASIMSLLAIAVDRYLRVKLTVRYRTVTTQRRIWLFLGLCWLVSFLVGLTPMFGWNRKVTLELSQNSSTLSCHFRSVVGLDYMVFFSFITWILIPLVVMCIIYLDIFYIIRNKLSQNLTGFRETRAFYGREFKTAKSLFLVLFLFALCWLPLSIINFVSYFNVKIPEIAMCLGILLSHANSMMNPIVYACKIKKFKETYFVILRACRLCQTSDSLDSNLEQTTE
# Experiment: Displacement of [125I]AB-MECA from rat A3 adenosine receptor expressed in HEK293 cells at 1 uM after 60 mins by scintillation counting analysis
# Type: cell-based
# Summary of the method: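 Rat A3 receptor in HEK293 membranes (10 μg protein) incubated with 0.5 nM [125I]AB-MECA in 50 mM Tris-HCl, 10 mM MgCl2, 1 mM EDTA, pH 7.4, for 60 min at 37 °C. Nonspecific binding defined with 1 μM AB-MECA. Filtration then scintillation counting. Output is % inhibition at 1 μM.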
row,inhibition,Structure (SMILES)
1,12%,COc1ccc(-n2cc3nc(-c4ccccc4)nc(NC(=O)c4ccccc4)c3n2)cc1
2,2%,O=C(Cc1ccccc1)Nc1nc(-c2ccccc2)nc2cn(-c3ccccc3)nc12
3,6%,Cc1nc(NC(=O)c2ccccc2)c2nn(-c3ccccc3)cc2n1

# Test system: Astrocyte
# Experiment: Antiapoptotic activity against Sprague-Dawley rat astrocytes assessed as reduction of oxaliplatin-induced caspase-3 activity at 0.1 to 10 uM after 4 hrs by fluorimetric assay
# Type: functional, cell-based
# Summary of the method: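 Primary cortical astrocytes from newborn (P1–P3) rats, GFAP-positive, used 21 days after isolation and serum-starved overnight. Cells were exposed to 100 μM oxaliplatin for 4 h with test compound co-incubated. Lysates were incubated with 0.025 mM Z-DEVD-R110 at 25 °C for 30 min and read by fluorescence (ex 496/em 520 nm). Output is % of untreated control, mean SEM.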
row,Activity,Structure (SMILES)
1,Active,COc1ccc(-n2cc3nc(-c4ccccc4)nc(NC(=O)c4ccccc4)c3n2)cc1
2,Active,O=C(Cc1ccccc1)Nc1nc(-c2ccccc2)nc2cn(-c3ccccc3)nc12
3,Active,Cc1nc(NC(=O)c2ccccc2)c2nn(-c3ccccc3)cc2n1

# Target: T2, Adenosine receptor A3 (Homo sapiens, UniProt P0DMS8)
# T2 sequence (P0DMS8 whole entry): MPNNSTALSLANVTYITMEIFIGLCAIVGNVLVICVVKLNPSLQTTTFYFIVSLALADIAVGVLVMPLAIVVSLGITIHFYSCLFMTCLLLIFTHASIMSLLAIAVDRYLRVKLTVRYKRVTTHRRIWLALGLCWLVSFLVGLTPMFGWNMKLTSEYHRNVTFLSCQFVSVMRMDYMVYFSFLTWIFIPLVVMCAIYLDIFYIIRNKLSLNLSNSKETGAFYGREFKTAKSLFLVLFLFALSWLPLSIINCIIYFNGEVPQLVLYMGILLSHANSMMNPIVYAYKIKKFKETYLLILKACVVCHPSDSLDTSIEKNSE
# Experiment: Displacement of [125I]AB-MECA from human A3 adenosine receptor expressed in CHO cells after 60 mins by scintillation counting analysis
# Type: cell-based
row,Structure (SMILES),Ki
1,COc1ccc(-n2cc3nc(-c4ccccc4)nc(NC(C)=O)c3n2)cc1,98 nM
2,O=C(Nc1nc(-c2ccccc2)nc2cn(-c3ccccc3)nc12)c1ccccc1,20 nM
3,Cc1nc(N(C(=O)c2ccccc2)C(=O)c2ccccc2)c2nn(-c3ccccc3)cc2n1,33 nM
4,O=C(Nc1nc(-c2ccccc2)nc2cn(-c3ccccc3)nc12)c1ccncc1,25 nM
5,COc1ccc(-n2cc3nc(C)nc(NC(=O)Cc4ccccc4)c3n2)cc1,520 nM
6,COc1ccc(-n2cc3nc(-c4ccccc4)nc(NC(=O)c4ccccc4)c3n2)cc1,18 nM
7,O=C(Cc1ccccc1)Nc1nc(-c2ccccc2)nc2cn(-c3ccccc3)nc12,18 nM
8,COc1ccc(-n2cc3nc(-c4ccccc4)nc(N)c3n2)cc1,75 nM
9,O=C(Nc1nc(-c2ccccc2)nc2cn(-c3ccccc3)nc12)c1ccco1,24 nM
10,COc1ccc(C(=O)Nc2nc(-c3ccccc3)nc3cn(-c4ccccc4)nc23)cc1,7.3 nM

# Next, values leading:
row,Ki,Structure (SMILES)
1,5.3 nM,Cc1nc(NC(=O)c2cccnc2)c2nn(-c3ccccc3)cc2n1
2,32 nM,CC(=O)Nc1nc(-c2ccccc2)nc2cn(-c3ccccc3)nc12
3,5.2 nM,Cc1nc(NC(=O)c2ccncc2)c2nn(-c3ccccc3)cc2n1
4,35 nM,COc1ccc(-n2cc3nc(C)nc(NC(=O)c4ccccc4)c3n2)cc1
5,5.6 nM,Cc1nc(NC(=O)c2ccccc2)c2nn(-c3ccccc3)cc2n1

# Target: T3, Adenosine receptor A1 (Homo sapiens) (UniProt P30542)
# T3 sequence (whole entry): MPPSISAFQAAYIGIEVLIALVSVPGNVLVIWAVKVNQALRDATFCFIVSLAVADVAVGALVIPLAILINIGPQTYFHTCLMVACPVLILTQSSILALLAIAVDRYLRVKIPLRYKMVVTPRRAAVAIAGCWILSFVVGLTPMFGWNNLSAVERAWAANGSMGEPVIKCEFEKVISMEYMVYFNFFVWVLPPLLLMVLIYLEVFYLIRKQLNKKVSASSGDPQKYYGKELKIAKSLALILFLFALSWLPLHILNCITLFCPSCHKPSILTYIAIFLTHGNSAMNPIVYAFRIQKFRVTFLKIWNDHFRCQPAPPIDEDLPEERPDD
# Experiment: Displacement of [3H]DPCPX from human A1 adenosine receptor expressed in CHO cells at 1 uM after 120 mins by scintillation counting analysis
# Type: cell-based
row,Structure (SMILES),inhibition
1,COc1ccc(-n2cc3nc(-c4ccccc4)nc(NC(C)=O)c3n2)cc1,1%
2,O=C(Nc1nc(-c2ccccc2)nc2cn(-c3ccccc3)nc12)c1ccccc1,5%
3,Cc1nc(N(C(=O)c2ccccc2)C(=O)c2ccccc2)c2nn(-c3ccccc3)cc2n1,6%
4,O=C(Nc1nc(-c2ccccc2)nc2cn(-c3ccccc3)nc12)c1ccncc1,1%
5,COc1ccc(-n2cc3nc(C)nc(NC(=O)Cc4ccccc4)c3n2)cc1,9%
6,COc1ccc(-n2cc3nc(-c4ccccc4)nc(NC(=O)c4ccccc4)c3n2)cc1,3%
7,O=C(Cc1ccccc1)Nc1nc(-c2ccccc2)nc2cn(-c3ccccc3)nc12,5%
8,COc1ccc(-n2cc3nc(-c4ccccc4)nc(N)c3n2)cc1,12%
9,O=C(Nc1nc(-c2ccccc2)nc2cn(-c3ccccc3)nc12)c1ccco1,11%
10,COc1ccc(C(=O)Nc2nc(-c3ccccc3)nc3cn(-c4ccccc4)nc23)cc1,3%

# Further lines, results first:
row,inhibition,Structure (SMILES)
1,12%,Cc1nc(NC(=O)c2cccnc2)c2nn(-c3ccccc3)cc2n1
2,5%,CC(=O)Nc1nc(-c2ccccc2)nc2cn(-c3ccccc3)nc12
3,12%,Cc1nc(NC(=O)c2ccncc2)c2nn(-c3ccccc3)cc2n1
4,1%,COc1ccc(-n2cc3nc(C)nc(NC(=O)c4ccccc4)c3n2)cc1
5,30%,Cc1nc(NC(=O)c2ccccc2)c2nn(-c3ccccc3)cc2n1

# Target: T4, Adenosine receptor A2b (Homo sapiens) (UniProt P29275)
# T4 sequence (whole entry): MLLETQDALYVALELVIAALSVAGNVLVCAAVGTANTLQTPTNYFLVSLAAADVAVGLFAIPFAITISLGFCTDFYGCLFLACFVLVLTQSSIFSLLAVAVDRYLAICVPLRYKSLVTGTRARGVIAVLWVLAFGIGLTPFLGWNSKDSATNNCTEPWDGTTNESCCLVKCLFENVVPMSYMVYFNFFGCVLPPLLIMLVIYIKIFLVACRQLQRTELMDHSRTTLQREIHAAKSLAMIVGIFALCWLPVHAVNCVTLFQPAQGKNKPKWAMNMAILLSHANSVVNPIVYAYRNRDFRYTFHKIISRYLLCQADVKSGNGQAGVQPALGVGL
# Experiment: Inhibition of human A2B adenosine receptor transfected in CHO cells assessed as inhibition of NECA-induced cyclic AMP production at 1 uM after 10 mins by competitive protein binding assay
# Type: cell-based
# Summary of the method: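 Human A2B CHO cells (1 × 10⁶/assay) preincubated 10 min at 37 °C in buffer with adenosine deaminase (2 IU/mL) and Ro 20-1724. Antagonist inhibition of 200 nM NECA-stimulated cAMP measured; reaction stopped with TCA. cAMP quantified by [3H]cAMP competition with adrenal binding protein. IC50 by sigmoid fit, mean SEM of four experiments; % inhibition at 1 μM.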
row,Structure (SMILES),inhibition
1,COc1ccc(-n2cc3nc(-c4ccccc4)nc(NC(C)=O)c3n2)cc1,1%
2,O=C(Nc1nc(-c2ccccc2)nc2cn(-c3ccccc3)nc12)c1ccccc1,2%
3,Cc1nc(N(C(=O)c2ccccc2)C(=O)c2ccccc2)c2nn(-c3ccccc3)cc2n1,5%
4,O=C(Nc1nc(-c2ccccc2)nc2cn(-c3ccccc3)nc12)c1ccncc1,1%
5,COc1ccc(-n2cc3nc(C)nc(NC(=O)Cc4ccccc4)c3n2)cc1,11%
6,COc1ccc(-n2cc3nc(-c4ccccc4)nc(NC(=O)c4ccccc4)c3n2)cc1,2%
7,O=C(Cc1ccccc1)Nc1nc(-c2ccccc2)nc2cn(-c3ccccc3)nc12,2%
8,COc1ccc(-n2cc3nc(-c4ccccc4)nc(N)c3n2)cc1,3%
9,O=C(Nc1nc(-c2ccccc2)nc2cn(-c3ccccc3)nc12)c1ccco1,1%
10,COc1ccc(C(=O)Nc2nc(-c3ccccc3)nc3cn(-c4ccccc4)nc23)cc1,1%

# The remaining lines, values ahead:
row,inhibition,Structure (SMILES)
1,1%,Cc1nc(NC(=O)c2cccnc2)c2nn(-c3ccccc3)cc2n1
2,2%,CC(=O)Nc1nc(-c2ccccc2)nc2cn(-c3ccccc3)nc12
3,1%,COc1ccc(-n2cc3nc(C)nc(NC(=O)c4ccccc4)c3n2)cc1
4,2%,Cc1nc(NC(=O)c2ccccc2)c2nn(-c3ccccc3)cc2n1

# Target: T2, Adenosine receptor A3
# Experiment: Inhibition of human A3 adenosine receptor transfected in CHO cells assessed as inhibition of forskolin-induced cyclic AMP production after 10 mins by competitive protein binding assay in presence of CI-IB-MECA
# Type: functional, cell-based
# Summary of the method: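 Human A3 CHO cells (1 × 10⁶/assay) preincubated 10 min at 37 °C with adenosine deaminase and Ro 20-1724. Antagonist potency measured against 100 nM Cl-IB-MECA-mediated inhibition of 1 μM forskolin-stimulated cAMP. cAMP quantified by [3H]cAMP competition binding. IC50 by sigmoid regression, mean SEM of four experiments.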
row,Structure (SMILES),IC50
1,O=C(Nc1nc(-c2ccccc2)nc2cn(-c3ccccc3)nc12)c1ccccc1,65 nM
2,Cc1nc(N(C(=O)c2ccccc2)C(=O)c2ccccc2)c2nn(-c3ccccc3)cc2n1,115 nM
3,COc1ccc(-n2cc3nc(-c4ccccc4)nc(NC(=O)c4ccccc4)c3n2)cc1,63 nM
4,O=C(Cc1ccccc1)Nc1nc(-c2ccccc2)nc2cn(-c3ccccc3)nc12,61 nM

# Next, values leading:
row,IC50,Structure (SMILES)
1,103 nM,CC(=O)Nc1nc(-c2ccccc2)nc2cn(-c3ccccc3)nc12
2,128 nM,COc1ccc(-n2cc3nc(C)nc(NC(=O)c4ccccc4)c3n2)cc1
3,19.7 nM,Cc1nc(NC(=O)c2ccccc2)c2nn(-c3ccccc3)cc2n1

# Target: Adenosine receptor A2a (Homo sapiens, UniProt P29274)
# Sequence (P29274 whole entry): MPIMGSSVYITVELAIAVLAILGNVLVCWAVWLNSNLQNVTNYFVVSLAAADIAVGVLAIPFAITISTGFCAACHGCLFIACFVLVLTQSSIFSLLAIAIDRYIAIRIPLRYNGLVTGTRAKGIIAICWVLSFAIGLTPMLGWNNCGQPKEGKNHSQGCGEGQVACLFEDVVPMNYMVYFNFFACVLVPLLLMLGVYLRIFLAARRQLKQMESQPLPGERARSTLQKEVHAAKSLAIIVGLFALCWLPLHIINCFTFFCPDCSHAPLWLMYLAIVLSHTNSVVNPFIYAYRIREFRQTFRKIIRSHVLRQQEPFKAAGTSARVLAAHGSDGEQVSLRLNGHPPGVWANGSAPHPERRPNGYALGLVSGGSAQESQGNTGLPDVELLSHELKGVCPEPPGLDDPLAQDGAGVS
# Experiment: Displacement of [3H]ZM241385 from human A2A adenosine receptor expressed in CHO cells at 1 uM after 60 mins by scintillation counting analysis
# Type: cell-based
# Summary of the method: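 Human A2A CHO membranes (50 μg protein) incubated with 1 nM [3H]ZM-241385 in 50 mM Tris-HCl, 10 mM MgCl2, pH 7.4, for 60 min at 4 °C, using 6–8 concentrations or 1 μM for % inhibition. Nonspecific binding defined with 1 μM ZM-241385. Ki via Cheng–Prusoff, mean SEM of four assays in duplicate.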
row,Structure (SMILES),inhibition
1,COc1ccc(-n2cc3nc(-c4ccccc4)nc(NC(C)=O)c3n2)cc1,11%
2,O=C(Nc1nc(-c2ccccc2)nc2cn(-c3ccccc3)nc12)c1ccccc1,5%
3,Cc1nc(N(C(=O)c2ccccc2)C(=O)c2ccccc2)c2nn(-c3ccccc3)cc2n1,1%
4,O=C(Nc1nc(-c2ccccc2)nc2cn(-c3ccccc3)nc12)c1ccncc1,1%
5,COc1ccc(-n2cc3nc(C)nc(NC(=O)Cc4ccccc4)c3n2)cc1,11%
6,COc1ccc(-n2cc3nc(-c4ccccc4)nc(NC(=O)c4ccccc4)c3n2)cc1,1%
7,O=C(Cc1ccccc1)Nc1nc(-c2ccccc2)nc2cn(-c3ccccc3)nc12,5%
8,COc1ccc(-n2cc3nc(-c4ccccc4)nc(N)c3n2)cc1,35%
9,O=C(Nc1nc(-c2ccccc2)nc2cn(-c3ccccc3)nc12)c1ccco1,1%
10,COc1ccc(C(=O)Nc2nc(-c3ccccc3)nc3cn(-c4ccccc4)nc23)cc1,1%

# Next, values leading:
row,inhibition,Structure (SMILES)
1,1%,Cc1nc(NC(=O)c2cccnc2)c2nn(-c3ccccc3)cc2n1
2,5%,CC(=O)Nc1nc(-c2ccccc2)nc2cn(-c3ccccc3)nc12
3,1%,Cc1nc(NC(=O)c2ccncc2)c2nn(-c3ccccc3)cc2n1
4,7%,COc1ccc(-n2cc3nc(C)nc(NC(=O)c4ccccc4)c3n2)cc1
5,1%,Cc1nc(NC(=O)c2ccccc2)c2nn(-c3ccccc3)cc2n1
